Laboratory results reported in ChEMBL document CHEMBL4190362, “Synthesis, biological evaluation and quantitative structure-active relationships of 1,3-thiazolidin-4-one derivatives. A promising chemical scaffold endowed with high antifungal potency and low cytotoxicity” (Eur J Med Chem, 2017).
Converted amounts (≈) assume the structure as drawn.

Legend:
[1] = Selectivity index, ratio of CC50 for human Hep2 cells to MIC for Candida albicans clinical isolates; assay type: toxicity; details: HEp-2 cells, read-out: Selectivity Index
Procedure, shortened: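 Calculated as Hep2 CC50 (Trypan Blue exclusion, 24 h, 37 °C) divided by MIC against C. albicans.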

Pichia kudriavzevii = test: Antifungal activity against Candida krusei clinical isolates assessed as inhibition of microbial growth incubated for 24 hrs by broth microdilution method; assay type: functional
Procedure, shortened: (§1)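 Twenty-two clinical Candida isolates (8 C. albicans, 4 C. glabrata, 3 C. tropicalis, 3 C. krusei, 2 C. parapsilosis, 2 C. sake) were identified by colony morphology and biochemistry and subcultured at 35 °C for purity. Compounds were dissolved in DMSO and tested by broth microdilution in Sabouraud dextrose broth per NCCLS/CLSI/EUCAST guidance. Values are geometric mean MIC per species (µg/mL).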

Nakaseomyces glabratus = test: Antifungal activity against Candida glabrata clinical isolates assessed as inhibition of microbial growth incubated for 24 hrs by broth microdilution method; assay type: functional; procedure, shortened: as §1
[2] = Cytotoxicity against human Hep2 cells assessed as reduction in cell viability incubated for 24 hrs by trypan blue dye exclusion assay; assay type: cell-based; details: HEp-2 cells
Procedure, shortened: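 Hep2 (human laryngeal epidermoid carcinoma) cells were exposed to five concentrations from 0.05 to 100 µg/mL for 24 h at 37 °C, and viability was scored by Trypan Blue exclusion as survival fraction. Controls were medium alone, DMSO-treated cells and 1 mM sodium nitroprusside. CC50 is the mean ± SD of at least three independent experiments.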

[Candida] sake = Antifungal activity against Candida sake clinical isolates assessed as inhibition of microbial growth incubated for 24 hrs by broth microdilution method; assay type: functional; details: Fermentozyma sake; procedure, shortened: as §1
Candida albicans = test: Antifungal activity against Candida albicans clinical isolates assessed as inhibition of microbial growth incubated for 24 hrs by broth microdilution method; assay type: functional; procedure, shortened: as §1
Candida parapsilosis = test: Antifungal activity against Candida parapsilosis clinical isolates assessed as inhibition of microbial growth incubated for 24 hrs by broth microdilution method; assay type: functional; details: Lodderomyces parapsilosis; procedure, shortened: as §1
Candida tropicalis = test: Antifungal activity against Candida tropicalis clinical isolates assessed as inhibition of microbial growth incubated for 24 hrs by broth microdilution method; assay type: functional; procedure, shortened: as §1
Escherichia coli = test: Antibacterial activity against Escherichia coli assessed as inhibition of microbial growth incubated for 18 to 22 hrs by broth microdilution method; assay type: functional
Procedure, shortened: (§2)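 Broth microdilution in Mueller-Hinton II broth following NCCLS recommendations; compounds dissolved in DMSO.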

Enterobacter = test: Antibacterial activity against Enterobacter spp. assessed as inhibition of microbial growth incubated for 18 to 22 hrs by broth microdilution method; assay type: functional; procedure, shortened: as §2
Staphylococcus warneri = test: Antibacterial activity against Staphylococcus warneri assessed as inhibition of microbial growth incubated for 18 to 22 hrs by broth microdilution method; assay type: functional; procedure, shortened: as §2
Klebsiella oxytoca = test: Antibacterial activity against Klebsiella oxytoca assessed as inhibition of microbial growth incubated for 18 to 22 hrs by broth microdilution method; assay type: functional; procedure, shortened: as §2
Enterococcus faecalis = test: Antibacterial activity against Streptococcus faecalis assessed as inhibition of microbial growth incubated for 18 to 22 hrs by broth microdilution method; assay type: functional; procedure, shortened: as §2
Proteus mirabilis = test: Antibacterial activity against Proteus mirabilis assessed as inhibition of microbial growth incubated for 18 to 22 hrs by broth microdilution method; assay type: functional; procedure, shortened: as §2
Staphylococcus aureus = test: Antibacterial activity against Staphylococcus aureus assessed as inhibition of microbial growth incubated for 18 to 22 hrs by broth microdilution method; assay type: functional; procedure, shortened: as §2
[3] = system: Streptococcus alpha-hemolyticus (Streptococcus sp.); test: Antibacterial activity against Streptococcus Streptococcus alpha hemolyticus assessed as inhibition of microbial growth incubated for 18 to 22 hrs by broth microdilution method

Structure (SMILES)	selectivity ratio [1]	MIC (Pichia kudriavzevii)	MIC (Nakaseomyces glabratus)	CC50 at 24 h [2]	MIC ([Candida] sake)	MIC (Candida albicans)	MIC (Candida parapsilosis)	MIC (Candida tropicalis)	MIC (Escherichia coli)	MIC (Enterobacter)	MIC (Staphylococcus warneri)	MIC (Klebsiella oxytoca)	MIC (Enterococcus faecalis)	MIC (Proteus mirabilis)	MIC (Staphylococcus aureus)	MIC [3]
Clc1ccccc1C(c1ccccc1)(c1ccccc1)n1ccnc1 [CLOTRIMAZOLE]	19	2 µg/mL	2 µg/mL	38.8 µg/mL (≈ 113 µM)	2 µg/mL	2 µg/mL	2 µg/mL	2 µg/mL	–	–	–	–	–	–	–	–
C/C(=N/N=C1/SCC(=O)N1Cc1ccccc1)c1cccnc1	18.5	2 µg/mL	2 µg/mL	37.4 µg/mL (≈ 115 µM)	2 µg/mL	2 µg/mL	2 µg/mL	2 µg/mL	≥ 256 µg/mL	≥ 256 µg/mL	≥ 256 µg/mL	≥ 256 µg/mL	≥ 256 µg/mL	≥ 256 µg/mL	≥ 256 µg/mL	–
CC(=O)c1ccc(/C(C)=N\N=C2/NC(=O)CS2)cc1	–	8 µg/mL	2 µg/mL	–	8 µg/mL	2 µg/mL	2 µg/mL	2 µg/mL	≥ 256 µg/mL	≥ 256 µg/mL	≥ 256 µg/mL	≥ 256 µg/mL	≥ 256 µg/mL	≥ 256 µg/mL	≥ 256 µg/mL	≥ 256 µg/mL
C/C(=N/N=C1\NC(=O)CS1)c1cccc2ccccc12	–	16 µg/mL	2 µg/mL	–	2 µg/mL	2 µg/mL	2 µg/mL	16 µg/mL	≥ 256 µg/mL	≥ 256 µg/mL	≥ 256 µg/mL	≥ 256 µg/mL	≥ 256 µg/mL	≥ 256 µg/mL	≥ 256 µg/mL	≥ 256 µg/mL
C/C(CC(C)C)=N/N=C1\NC(=O)CS1	–	2 µg/mL	2 µg/mL	–	2 µg/mL	2 µg/mL	2 µg/mL	2 µg/mL	≥ 256 µg/mL	≥ 256 µg/mL	≥ 256 µg/mL	≥ 256 µg/mL	≥ 256 µg/mL	≥ 256 µg/mL	≥ 256 µg/mL	≥ 256 µg/mL
C/C(=N/N=C1\NC(=O)CS1)c1ccccc1	–	8 µg/mL	2 µg/mL	–	16 µg/mL	2 µg/mL	16 µg/mL	16 µg/mL	≥ 256 µg/mL	≥ 256 µg/mL	≥ 256 µg/mL	≥ 256 µg/mL	≥ 256 µg/mL	≥ 256 µg/mL	≥ 256 µg/mL	≥ 256 µg/mL
C/C(=N/N=C1\NC(=O)CS1)c1ccccc1[N+](=O)[O-]	–	8 µg/mL	2 µg/mL	–	2 µg/mL	2 µg/mL	2 µg/mL	2 µg/mL	≥ 256 µg/mL	≥ 256 µg/mL	≥ 256 µg/mL	≥ 256 µg/mL	≥ 256 µg/mL	≥ 256 µg/mL	≥ 256 µg/mL	≥ 256 µg/mL
O=C1CS/C(=N/N=C\c2ccc3c(c2)OCO3)N1	–	256 µg/mL	256 µg/mL	–	256 µg/mL	256 µg/mL	256 µg/mL	256 µg/mL	≥ 256 µg/mL	≥ 256 µg/mL	≥ 256 µg/mL	≥ 256 µg/mL	≥ 256 µg/mL	≥ 256 µg/mL	≥ 256 µg/mL	≥ 256 µg/mL
C/C(=N/N=C1\NC(=O)CS1)c1ccc2ccccc2c1	–	16 µg/mL	16 µg/mL	–	256 µg/mL	32 µg/mL	256 µg/mL	32 µg/mL	≥ 256 µg/mL	≥ 256 µg/mL	≥ 256 µg/mL	≥ 256 µg/mL	≥ 256 µg/mL	≥ 256 µg/mL	≥ 256 µg/mL	≥ 256 µg/mL
O=C1CS/C(=N/N=C2CCCCC2)N1Cc1ccccc1	11	2 µg/mL	2 µg/mL	22.8 µg/mL (≈ 75.6 µM)	2 µg/mL	2 µg/mL	2 µg/mL	2 µg/mL	≥ 256 µg/mL	≥ 256 µg/mL	≥ 256 µg/mL	≥ 256 µg/mL	≥ 256 µg/mL	≥ 256 µg/mL	≥ 256 µg/mL	–
C/C(=N/N=C1\NC(=O)CS1)c1cccnc1	–	256 µg/mL	256 µg/mL	–	256 µg/mL	256 µg/mL	256 µg/mL	256 µg/mL	≥ 256 µg/mL	≥ 256 µg/mL	≥ 256 µg/mL	≥ 256 µg/mL	≥ 256 µg/mL	≥ 256 µg/mL	≥ 256 µg/mL	≥ 256 µg/mL
O=C1CS/C(=N/N=C\c2c[nH]c3ccccc23)N1	–	16 µg/mL	16 µg/mL	–	256 µg/mL	128 µg/mL	256 µg/mL	8 µg/mL	≥ 256 µg/mL	≥ 256 µg/mL	≥ 256 µg/mL	≥ 256 µg/mL	≥ 256 µg/mL	≥ 256 µg/mL	≥ 256 µg/mL	≥ 256 µg/mL
C/C(=N\N=C1/NC(=O)CS1)c1cc2ccccc2o1	–	2 µg/mL	8 µg/mL	–	2 µg/mL	2 µg/mL	2 µg/mL	2 µg/mL	≥ 256 µg/mL	≥ 256 µg/mL	≥ 256 µg/mL	≥ 256 µg/mL	≥ 256 µg/mL	≥ 256 µg/mL	≥ 256 µg/mL	≥ 256 µg/mL
CC1(C)CCC/C(=N/N=C2\NC(=O)CS2)C1	–	2 µg/mL	2 µg/mL	–	2 µg/mL	2 µg/mL	128 µg/mL	32 µg/mL	≥ 256 µg/mL	≥ 256 µg/mL	≥ 256 µg/mL	≥ 256 µg/mL	≥ 256 µg/mL	≥ 256 µg/mL	≥ 256 µg/mL	≥ 256 µg/mL
CC(C)(C)C1CCCC/C1=N/N=C1\NC(=O)CS1 (stereo not given)	–	2 µg/mL	8 µg/mL	–	2 µg/mL	8 µg/mL	2 µg/mL	8 µg/mL	≥ 256 µg/mL	≥ 256 µg/mL	≥ 256 µg/mL	≥ 256 µg/mL	≥ 256 µg/mL	≥ 256 µg/mL	≥ 256 µg/mL	≥ 256 µg/mL
C/C(=N/N=C1\NC(=O)CS1)c1ccco1	–	2 µg/mL	2 µg/mL	–	2 µg/mL	2 µg/mL	2 µg/mL	2 µg/mL	≥ 256 µg/mL	≥ 256 µg/mL	≥ 256 µg/mL	≥ 256 µg/mL	≥ 256 µg/mL	≥ 256 µg/mL	≥ 256 µg/mL	≥ 256 µg/mL
C/C(=N/N=C1\NC(=O)CS1)c1c[nH]c2ccccc12	–	2 µg/mL	8 µg/mL	–	16 µg/mL	4 µg/mL	4 µg/mL	8 µg/mL	≥ 256 µg/mL	≥ 256 µg/mL	≥ 256 µg/mL	≥ 256 µg/mL	≥ 256 µg/mL	≥ 256 µg/mL	≥ 256 µg/mL	≥ 256 µg/mL
O=C1CSC(NN=C2CCCCCCC2)=N1	–	32 µg/mL	8 µg/mL	–	32 µg/mL	8 µg/mL	32 µg/mL	8 µg/mL	≥ 256 µg/mL	≥ 256 µg/mL	≥ 256 µg/mL	≥ 256 µg/mL	≥ 256 µg/mL	≥ 256 µg/mL	≥ 256 µg/mL	≥ 256 µg/mL
C/C(=N/N=C1\NC(=O)CS1)c1ccc2c(c1)OCCO2	–	8 µg/mL	4 µg/mL	–	8 µg/mL	4 µg/mL	16 µg/mL	4 µg/mL	≥ 256 µg/mL	≥ 256 µg/mL	≥ 256 µg/mL	≥ 256 µg/mL	≥ 256 µg/mL	≥ 256 µg/mL	≥ 256 µg/mL	≥ 256 µg/mL
CC1=C(/C=N\N=C2/NC(=O)CS2)C(C)(C)CC=C1	–	2 µg/mL	2 µg/mL	–	2 µg/mL	2 µg/mL	16 µg/mL	16 µg/mL	≥ 256 µg/mL	≥ 256 µg/mL	≥ 256 µg/mL	≥ 256 µg/mL	≥ 256 µg/mL	≥ 256 µg/mL	≥ 256 µg/mL	≥ 256 µg/mL
O=C1CS/C(=N/N=C\c2cccc3ccccc23)N1	–	256 µg/mL	256 µg/mL	–	256 µg/mL	256 µg/mL	256 µg/mL	256 µg/mL	≥ 256 µg/mL	≥ 256 µg/mL	≥ 256 µg/mL	≥ 256 µg/mL	≥ 256 µg/mL	≥ 256 µg/mL	≥ 256 µg/mL	≥ 256 µg/mL
